Assay outcomes: PubChem BioAssay, several laboratories
Tb MetRS inh – Trypanosoma brucei MetRS inhibition. purified T. brucei MetRS, ATP depletion, Kinase-Glo luminescence. inhibition, % at 11.9 µM. 0.4% of 360,000 active;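 active means inhibition above a per-plate cutoff of the control wells' mean inhibition plus 3 SD, cut at about 5.5% in these data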;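 further: 0% = DMSO wells median and 100% = median of wells with control inhibitor compound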
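Dosing: 11.9 µM compound single dose, 0.9% DMSO; Assay system: purified T. brucei MetRS enzyme; Measured by: Kinase-Glo luciferase luminescence reporting remaining unconsumed ATP; Schedule: 15 min plus 2 h at 25 °C.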
Efflux pump mplx – inhibitors of Candida antifungal efflux pumps expressed in yeast. inhibition, % at 10 µM. 0.44% of 330,000 active. S. cerevisiae Candida pump triplex, Nile Red efflux;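 active means plate passing quality check with inhibition over a set limit, or well fluorescence over plate mean plus 4 SD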;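 further: Nile Red retained in pooled yeast measured as flow cytometry median fluorescence; 0% = buffer negative control and 100% = Enniatin B positive control; higher means more Nile Red kept so more efflux inhibition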
Yeast superoxide – lowers age-related superoxide in aged yeast cells | S. cerevisiae aged cells, superoxide DHE fluorescence; active compounds read low | superoxide response (% of plate mean), % at 10 µM | 0.18% of 330,000 active | AID 2690;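 active means superoxide response under a set limit, about three screen SD below normal, cut at about 65% in these data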;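 further: yeast aged for seven days with compound at 30 °C before DHE staining; 100% = average MFI of all compound-treated wells on the plate with controls excluded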
IDE cell activ – activators of human insulin-degrading enzyme in cells. P14735. HEK cells, FAbeta-B cleavage, fluorescence polarization; 0% vehicle, 100% cell-free pure enzyme wells. activation, % at 5.96 µM. 0.073% of 340,000 active. AID 493087;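 active means activation above the mean of all tested compounds plus 3 SD, set per screening campaign, cut at about 17% in these data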
IDE cell inh – cellular human IDE inhibition; inhibition, % at 5.59 µM; P14735; HEK cells, FAbetaB cleavage, fluorescence polarization; 0.41% of 320,000 active;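 active means percent inhibition above the average of all tested compounds plus 3 SD, set per screening campaign, cut at about 16% in these data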;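 further: IDE supplied by intact live HEK cells; FP after avidin binding of uncleaved biotin substrate so inhibition keeps polarization high; 0% = DMSO wells and 100% = 60 µM reference IDE inhibitor Ii1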
HDAC3 inh – human HDAC3 inhibition. inhibition, % at 8.3 µM. recombinant HDAC3, fluorogenic peptide/trypsin coupled, fluorescence. 0.15% of 320,000 active. AID 2718; in the data active means inhibition above about 26%, passing the limit was not always enough
Target sequence (O15379 whole entry, looked up): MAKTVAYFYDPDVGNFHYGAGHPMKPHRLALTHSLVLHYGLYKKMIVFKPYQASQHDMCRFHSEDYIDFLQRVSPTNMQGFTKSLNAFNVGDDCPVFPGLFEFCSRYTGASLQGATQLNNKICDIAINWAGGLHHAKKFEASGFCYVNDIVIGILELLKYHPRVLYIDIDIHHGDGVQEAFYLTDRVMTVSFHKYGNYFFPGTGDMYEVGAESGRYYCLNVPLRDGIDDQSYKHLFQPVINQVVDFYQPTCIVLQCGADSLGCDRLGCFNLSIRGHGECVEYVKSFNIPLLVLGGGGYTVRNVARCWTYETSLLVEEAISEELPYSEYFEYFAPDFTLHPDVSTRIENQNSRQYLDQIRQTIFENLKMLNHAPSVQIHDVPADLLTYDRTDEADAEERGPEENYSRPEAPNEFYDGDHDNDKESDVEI
Yeast cmpd fluor – counter-screen for efflux pump inhibitors: compound fluorescence. shares compounds with Efflux pump mplx. S. cerevisiae AD/pABC3, flow cytometry. fluorescence ratio to DMSO, % at 10 µM. 4% of 1,700 active;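 active means fluorescence ratio to DMSO above its plate's cutoff, the plate mean ratio plus 5 SD, cut at about 210% in these data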;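 further: unstained yeast with no Nile Red so the signal is compound autofluorescence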
Mdr1 pump inh – blocks the Candida albicans Mdr1 efflux pump in yeast; shares compounds with Efflux pump mplx; S. cerevisiae AD/CaMDR1, Nile Red efflux, flow cytometry; inhibition, % at 10 µM; 1% of 1,700 active; in the data active means inhibition above about 26%;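 further: 0% = DMSO vehicle and 100% = reference inhibitor; higher means more Nile Red retained so more efflux inhibition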
CaCdr2 efflux inh – blocks the Candida albicans Cdr2 efflux pump in yeast. shares compounds with Efflux pump mplx. S. cerevisiae AD/CaCDR2, Nile Red retention, flow cytometry. Nile Red retention ratio vs DMSO, % at 10 µM. 4% of 1,700 active. AID 588520; in the data active means Nile Red retention ratio vs DMSO above about 190%;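 further: higher ratio means more blocking of Cdr2 efflux of the dye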
CaCdr1 efflux inh – Candida Cdr1 efflux pump inhibition; shares compounds with Efflux pump mplx; S. cerevisiae AD/CaCDR1, Nile Red efflux, flow cytometry; inhibition, % at 10 µM; 1% of 1,700 active;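 active means inhibition above the screen-wide mean plus twice its standard deviation, cut at about 32% in these data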
An asterisk follows results filed as active; x = no result shown; + = active, no number. This is a sample that favours compounds with a hit; in the whole collection about 1.4% have one here.

SMILES | Tb MetRS inh | Efflux pump mplx | Yeast superoxide | IDE cell activ | IDE cell inh | HDAC3 inh | Yeast cmpd fluor | Mdr1 pump inh | CaCdr2 efflux inh | CaCdr1 efflux inh
O=C(CNC(=O)c1nn(Cc2ccccc2)c(=O)c2ccccc12)Nc1ccc(F)c(F)c1F | 0 | 0.9* | 93 | 3 | 13 | -1 | 101 | 0 | 108 | 0
Nc1nonc1-n1nnc(C(=O)N/N=C/c2ccccc2)c1CSc1ccccc1 | 0 | 1 | 110 | x | 1 | x | 108 | 0 | 101 | 0
CCN(CC)c1ccc(/C=c2/sc3nnc(-c4ccccc4C)n3c2=O)cc1 | 0 | 0.6* | 115 | -4 | 8 | 4 | 215* | 1 | 175 | 0
O=C(NCC(c1cccs1)N1CCOCC1)c1ccc(Cl)c(S(=O)(=O)N2CCOCC2)c1 (stereo unspecified) | -1 | 1.1* | 101 | 5 | 1 | x | 102 | 0 | 97 | 0
COc1cccc(C2c3c(C)nn(-c4ccc([N+](=O)[O-])cc4)c3N=C3C(=O)Nc4ccccc4N32)c1 (stereo unspecified) | 0 | 0.4* | 97 | 4 | 5 | 6 | 103 | 0 | 98 | 0
CC(=O)N(C)c1ccc(NC(=S)NC(=O)/C=C/c2ccco2)cc1 | 0 | 0.6* | 92 | 1 | 6 | 1 | 106 | 0 | 98 | 0
CCCOC(=O)c1ccc(NC(=O)C2C3CCC(C3)C2C(=O)O)cc1 (stereo unspecified) | 0 | 15* | 85 | 1 | -3 | 3 | 105 | 0 | 102 | 0
Cc1ccc(Cn2nnc3c(=O)[nH]c(C4CCN(S(=O)(=O)c5ccccc5)CC4)nc32)cc1 | -1 | 0 | 85 | 4 | -7 | 1 | 102 | 0 | 110 | 0
COc1ccc2c(Cl)c(C(=O)N/N=C/c3ccc4c(c3)OCO4)sc2c1 | 0 | 0 | 99 | -2 | -1 | 4 | x | x | x | x
COc1ccc(-n2c(=O)c3c4c(sc3n3c(=S)[nH]nc23)COC(C(C)C)C4)cc1 (stereo unspecified) | 0 | 0 | 107 | x | 1 | -2 | x | x | x | x
CN(C)CCNS(=O)(=O)c1ccc(N2CCN(c3ccc(F)cc3)CC2)c([N+](=O)[O-])c1 | -1 | 11* | 103 | 7 | -1 | -2 | 82 | 0 | 95 | 0
Cc1ccc(C)c(OCc2cc(C(=O)N3CCNC(=O)C3)no2)c1 | 0 | 0 | 89 | -15 | 7 | -3 | 103 | -1 | 90 | 0
COc1ccc2c(c1)OC[C@H]1[C@H]2N2C(=O)c3cc(OC)c(OC)cc3NC(=O)[C@@]2(C)[C@H]1c1ccccc1 | 0 | 48* | 105 | -3 | 3 | 14 | 539* | 79* | 112 | 34*
Cc1ccc2c(c1)c1nnc(SCC(=O)Nc3ccccc3C(F)(F)F)nc1n2CC(=O)O | 5 | 0 | 97 | -5 | -2 | 5 | x | x | x | x
COc1ccc2nc(NC(=O)c3cc(C)oc3C)sc2c1 | -1 | 0 | 100 | -3 | 1 | 7 | x | x | x | x
CC1(C(=O)NS(=O)(=O)c2ccc(Cl)s2)CCN1C(=O)C1(c2ccc(Cl)cc2)CC1 (stereo unspecified) | 0 | x | x | x | x | x | x | x | x | x
O=C1/C(=C/c2cccs2)CCC/C1=C\c1cccs1 | 0 | 0 | 92 | -4 | 5 | 3 | x | x | x | x
COc1ccccc1NC(=O)c1ccc(S(=O)(=O)NCc2ccco2)cc1 | -1 | 0 | 104 | 9 | 2 | 3 | x | x | x | x
CCCCCCN(C(=O)CCCCCN1C(=O)NC(c2cccc([N+](=O)[O-])c2)C(C(=O)OCc2ccccc2)=C1C)C(C(=O)NCCCC)c1ccc(OCC(=O)OC)c(C(=O)OC)c1 (stereo unspecified) | x | 0 | 108 | x | 1 | 4 | x | x | x | x
Cc1nn(-c2ccc([N+](=O)[O-])cc2)c2c1C(c1ccc(OC(F)F)cc1)N1C(=N2)C(=O)Nc2ccccc21 (stereo unspecified) | -1 | 1.6* | 106 | 8 | -1 | -1 | 116 | 1 | 133 | 0
COc1ccc(C)cc1NC(=O)C1CC(=O)OC12CCCCC2 (stereo unspecified) | 0 | 1.3* | 90 | 5 | 1 | 7 | 100 | 0 | 114 | 0
CCCn1c(-c2cc(OC)c(OC)c(OC)c2)nc2c1c(=O)[nH]c(=O)n2Cc1ccccc1 | 0 | 0.7* | 92 | 3 | -5 | -24 | 99 | 0 | 110 | 0
CSc1ccccc1C(=O)Nc1ccc(C)c(C)c1 | -1 | 1.4* | 144 | 2 | 6 | 3 | 108 | 0 | 114 | 0
CC1(C)CC(=O)C(C=Nc2cc(C(=O)c3ccccc3)ccc2N)=C(O)C1 | 0 | 0 | 98 | -4 | 0 | 3 | x | x | x | x
O=C(c1ccc2c(c1)OCO2)N1CCC2(CC1)Oc1ccc(F)cc1C(=O)C21CC(c2ccc(Cl)cc2)=NO1 (stereo unspecified) | 0 | 23* | 96 | 1 | -1 | -1 | 107 | 26* | 110 | 1
SMILES | Tb MetRS inh | Efflux pump mplx | Yeast superoxide | IDE cell activ | IDE cell inh | HDAC3 inh | Yeast cmpd fluor | Mdr1 pump inh | CaCdr2 efflux inh | CaCdr1 efflux inh
Cn1c(SCC(=O)Nc2ccc3nc(SCC(=O)NC4CC4)sc3c2)nnc1-c1ccccc1 | 1 | 1.1* | 92 | -27 | 11 | -3 | 100 | 0 | 123 | 0
COc1ccc2c(/C=C/c3cc[n+](C)cc3)c[nH]c2c1 | 0 | 9.1* | 106 | -8 | 14 | 6 | + | 23 | 256* | 13
Cc1ccc2c(CN(C)Cc3ccc(Cl)cc3)cc(=O)oc2c1 | -1 | 0 | 101 | 3 | -8 | 7 | x | x | x | x
Cc1ccc(-n2c(=O)c3ccccc3n(CC(=O)NCc3ccco3)c2=O)cc1 | 0 | 0 | 107 | 1 | -1 | -2 | x | x | x | x
COc1ccccc1CCNC(=O)C1CCC(=O)N(C2CCCCCC2)C1 (stereo unspecified) | 0 | 0 | 98 | -1 | x | 9 | x | x | x | x
O=C(NCC(=O)N(c1ccc(F)cc1)C(C(=O)NC1CCCC1)c1cccnc1)c1ccco1 (stereo unspecified) | 0 | 0 | 109 | -3 | 4 | 3 | x | x | x | x
O=C(CSc1ccc(Br)cc1)N1CCN(S(=O)(=O)c2ccccc2)CC1 | 0 | 2.0* | 98 | 4 | 4 | 2 | 104 | 0 | 105 | 0
CCN(CC)c1ccc(/C=C/c2ccc3ccc(OC)cc3[n+]2CC)cc1 | -1 | 16* | 109 | -7 | -6 | 10 | + | 11 | 155 | 9
Cc1noc(C)c1C(=O)N1CCC2(CC1)Oc1ccc(F)cc1C(=O)C21CC(c2ccc(Cl)cc2)=NO1 (stereo unspecified) | 0 | 6.4* | 97 | -1 | 2 | -1 | 100 | 0 | 98 | 0
CC(C)CNC(=O)c1cnn2c(C(F)(F)F)cc(C(F)(F)F)nc12 | 0 | 0 | 81 | x | 0 | -2 | x | x | x | x
Cc1c(Cl)cccc1NC(=O)C1COc2ccccc2O1 (stereo unspecified) | -1 | 0 | 96 | 6 | -3 | 0 | x | x | x | x
N#C/C(=C\c1ccc([N+](=O)[O-])o1)c1nc2ccccc2[nH]1 | x | 5.1* | 108 | x | 9 | 4 | + | 4 | 478* | 2
